The values that follow come from ChEMBL document CHEMBL1122679, “Beta-adrenergic blocking agents: substituted phenylalkanolamines. Effect of side-chain length on beta-blocking potency in vitro” (J Med Chem, 1984).

The nature of data set [1]: pK value is evaluated. The format is ADME. The note with it: read-out: pK. Put shortly:
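Spectrophotometric determination. Dilute solutions were circulated through a glass electrode and a 1-cm spectrophotometer cell. pKa was calculated from the pH-dependent spectra.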

For data set [2], the species on record is Cavia porcellus. Description: Beta-adrenoceptor blocking potency in the isolated guinea pig heart, giving 50% inhibition of isoproterenol-induced tachycardia relative to oxprenolol. The format is functional.
The nature of data set [3]: Partition coefficient (logP). It is filed as physicochemical. The settings on record: octanol/water. A digest of the protocol: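 Octanol/buffer partitioning. Compounds at about 10^-4 M in 0.067 M pH 7.4 phosphate buffer (octanol-saturated) were shaken with buffer-saturated 1-octanol for 1 h at 25.0 °C, then centrifuged. Concentrations in each phase were measured spectrophotometrically. The coefficient was taken as the octanol/buffer concentration ratio, done in triplicate.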

The species named for data set [4] is Cavia porcellus. In words: Beta-adrenoceptor blocking potency in the isolated guinea pig heart, giving 50% inhibition of isoproterenol-induced tachycardia. The format is functional. A digest of the protocol:
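Langendorff-perfused isolated hearts from male Pirbright guinea pigs (330-640 g), removed under urethane anesthesia (1.5 g/kg ip). Perfusion with oxygenated Krebs-Henseleit plus ascorbic acid and NaEDTA at 36 °C. Heart rate recorded continuously. After ~30 min control, DL-isoproterenol sulfate (0.005 µg/mL) was added to the perfusate. Increasing compound concentrations were then given, 10 min each, against the isoproterenol tachycardia.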

The species named for data set [5] is Cavia porcellus. In words: Compound was evaluated for beta-adrenoceptor blocking potency in the isolated guinea pig, giving 50% inhibition of isoproterenol-induced tachycardia relative to oxprenolol. The format is functional.

Regarding `COc1ccccc1CCC(O)CNCCOc1ccc(O)c(C(N)=O)c1` (stereo unspecified), the pKa in data set [1] was found to be 8.9. The compound further registered a Relative activity in the data set filed under Cavia porcellus [2] of 1.8. Moreover, the log partition coefficient (logP) – broadly, the decadic logarithm of the partition coefficient of the neutral form, usually between octanol and water – in data set [3] (read-out: logP) was 1.56. Besides, in the data set listed under Cavia porcellus [4], the “-Log concentration” value worked out at 7.85 log_unit.
Consider `COc1ccc(CCC(O)CNCCOc2ccc(O)c(C(N)=O)c2)cc1` (stereo unspecified), for which, in the data set listed under Cavia porcellus [5], the Relative activity was found to be 0.029. For the same compound, the “-Log concentration” value in the data set listed under Cavia porcellus [4] was 6.07 log_unit.
Regarding `COc1ccccc1C(O)CNCCOc1ccc(O)c(C(N)=O)c1` (stereo unspecified), the Relative activity in the data set filed under Cavia porcellus [2] stood at 0.33. In addition, in the data set filed under Cavia porcellus [4], the “-Log concentration” value is reported as 7.12 log_unit.
As for `COc1ccccc1CC(O)CNCCOc1ccc(O)c(C(N)=O)c1` (stereo unspecified), in the data set listed under Cavia porcellus [2], the Relative activity turned out to be 0.061. Also, the “-Log concentration” value in the data set listed under Cavia porcellus [4] worked out at 6.39 log_unit.
Taken in the same sequence, the figures for `NC(=O)c1cc(OCCNCC(O)Cc2ccccc2)ccc1O` (stereo unspecified) were 0.018 and 5.84 log_unit.
Take `C=CCOc1ccccc1OCC(O)CNC(C)C` (stereo unspecified) [OXPRENOLOL]: in data set [1], the pKa stood at 9.4. In the data set filed under Cavia porcellus [2], this compound came in with a Relative activity of 1. The compound further had a logP in data set [3] of 0.2. Moreover, the “-Log concentration” value in the data set listed under Cavia porcellus [4] turned out to be 7.6 M l-1.
As to `NC(=O)c1cc(OCCNCC(O)c2ccccc2)ccc1O` (stereo unspecified), the Relative activity in the data set filed under Cavia porcellus [2] came to 0.011. The logP in data set [3] (read-out: logP) was found to be 1.24. In addition, the “-Log concentration” value in the data set filed under Cavia porcellus [4] was 5.66 log_unit.
`COc1ccccc1OCC(O)CNCCOc1ccc(O)c(C(N)=O)c1` (stereo unspecified) displayed a Relative activity in the data set listed under Cavia porcellus [5] of 6.9. For the same compound, the pKa in data set [1] amounted to 8.8. Besides, in data set [3] (read-out: logP), the logP came out at 1.14. Further, in the data set filed under Cavia porcellus [4], the “-Log concentration” value was found to be 8.45 log_unit.
Turning to `COc1ccccc1CCCCC(O)CNCCOc1ccc(O)c(C(N)=O)c1` (stereo unspecified), the Relative activity in the data set listed under Cavia porcellus [2] is listed as 0.068. In the data set filed under Cavia porcellus [4], the “-Log concentration” value is 6.43 log_unit.
As for `COc1ccccc1CCC(O)CNC(C)(C)C` (stereo unspecified), the pKa in data set [1] was found to be 9.9. The compound also displayed a Relative activity in the data set listed under Cavia porcellus [2] of 0.012. Moreover, the logP in data set [3] (read-out: logP) is -0.21. The “-Log concentration” value in the data set listed under Cavia porcellus [4] is reported as 5.67 log_unit.
In the data set filed under Cavia porcellus [2], `NC(=O)c1cc(OCCNCC(O)CCCCc2ccccc2)ccc1O` (stereo unspecified) registered a Relative activity of 0.018. The “-Log concentration” value in the data set listed under Cavia porcellus [4] was 5.85 log_unit.
With `Cc1ccccc1CCC(O)CNCCOc1ccc(O)c(C(N)=O)c1` (stereo unspecified), in the data set listed under Cavia porcellus [2], the Relative activity is recorded as 0.3. Also, the “-Log concentration” value in the data set filed under Cavia porcellus [4] stood at 7.08 log_unit.
On to `COc1ccccc1CCCC(O)CNCCOc1ccc(O)c(C(N)=O)c1` (stereo unspecified), for which, in the data set listed under Cavia porcellus [2], the Relative activity is on record as 0.1. In addition, the “-Log concentration” value in the data set filed under Cavia porcellus [4] was determined as 6.6 log_unit.
In the data set listed under Cavia porcellus [2], `NC(=O)c1cc(OCCNCC(O)CCc2ccccc2)ccc1O` (stereo unspecified) showed a Relative activity of 0.19. The “-Log concentration” value in the data set filed under Cavia porcellus [4] is recorded as 6.9 log_unit.
Consider `COc1ccccc1OCC(O)CNC(C)(C)C` (stereo unspecified), for which, in data set [1], the pKa amounted to 9.8. The Relative activity in the data set filed under Cavia porcellus [2] is given as 0.45. Further, the logP in data set [3] (read-out: logP) was -0.44. For the same compound, in the data set filed under Cavia porcellus [4], the “-Log concentration” value is given as 7.26 log_unit.
